Screens: PubChem, Johns Hopkins Ion Channel Center
TRPC4 inh – TRPC4 (mouse) channel inhibition. HEK293 TRPC4beta/mu-opioid, DAMGO-evoked Fluo4 calcium flux; hits give low values. B-score at 10 µM. 300,000 tested, 0.39% active. AID 2247;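 active means B-score over 3 SD under the library average, no early fluorescence shift, positive overall ratio signal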
Target sequence (Q9QUQ5 whole entry, looked up): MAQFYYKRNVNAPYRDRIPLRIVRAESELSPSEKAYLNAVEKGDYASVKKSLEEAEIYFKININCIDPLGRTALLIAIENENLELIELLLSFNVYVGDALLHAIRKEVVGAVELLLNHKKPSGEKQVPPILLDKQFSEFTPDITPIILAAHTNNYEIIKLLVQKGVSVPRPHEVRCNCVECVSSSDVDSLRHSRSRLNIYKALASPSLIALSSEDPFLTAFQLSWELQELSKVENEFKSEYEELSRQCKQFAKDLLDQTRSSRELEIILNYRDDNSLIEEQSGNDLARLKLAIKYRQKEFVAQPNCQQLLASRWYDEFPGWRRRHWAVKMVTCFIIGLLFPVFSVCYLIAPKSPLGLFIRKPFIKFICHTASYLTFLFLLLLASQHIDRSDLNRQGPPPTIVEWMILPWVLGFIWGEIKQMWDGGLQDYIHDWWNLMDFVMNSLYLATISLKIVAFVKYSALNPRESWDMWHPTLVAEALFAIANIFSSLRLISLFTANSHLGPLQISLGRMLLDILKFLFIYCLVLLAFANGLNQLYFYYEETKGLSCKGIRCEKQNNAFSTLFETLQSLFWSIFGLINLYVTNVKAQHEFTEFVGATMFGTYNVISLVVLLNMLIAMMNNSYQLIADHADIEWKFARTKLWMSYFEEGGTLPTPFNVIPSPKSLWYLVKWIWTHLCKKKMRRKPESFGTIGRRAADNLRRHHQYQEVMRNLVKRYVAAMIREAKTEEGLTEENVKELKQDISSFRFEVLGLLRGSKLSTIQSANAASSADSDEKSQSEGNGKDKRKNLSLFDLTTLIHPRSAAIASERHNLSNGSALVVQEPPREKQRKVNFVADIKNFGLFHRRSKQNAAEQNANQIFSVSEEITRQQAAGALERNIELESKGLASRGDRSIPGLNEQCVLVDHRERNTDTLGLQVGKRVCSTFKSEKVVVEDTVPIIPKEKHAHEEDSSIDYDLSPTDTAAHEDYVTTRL
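Material: HEK293 cells with stable TRPC4beta plus mu-opioid receptor expression / Probe or stimulus: DAMGO in two steps, submaximal then maximal / Compound: single concentration per test compound / Technique: kinetic Fluo4 fluorescence imaging of calcium influx / Read-out: per-well B score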
TRPC4 act – TRPC4 (mouse) channel activation. Q9QUQ5. HEK293 TRPC4beta/mu-opioid, Fluo4 calcium fluorescence; hits give high values. B-score at 10 µM. 310,000 tested, 0.49% active. AID 2237;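 active means B-score above 5 SD of library B-scores, and initial fluorescence ratio not above library mean plus 5 SD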;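 further: positive B-score marks a calcium rise read as TRPC4 activation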
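Incubation: 45 min room-temperature Fluo4 loading, 110 s read / System: HEK293 cells stably co-expressing mouse TRPC4beta and mu-opioid receptor / Signal: Fluo4 fluorescence, kinetic / Control set: buffer (low) and maximal DAMGO (high) / Measure: integrated baseline-normalised fluorescence ratio, converted to per-well B score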
TRPC6 activator – activators of mouse TRPC6 channel; 310,000 tested, 0.13% active; HEK293-TRPC6 membrane potential dye fluorescence; hits give high values; B-score at 10 µM;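 active means B-score of the integrated fluorescence ratio above library mean plus 3 SD, and starting fluorescence ratio within library mean plus 5 SD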;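 further: higher score means more depolarization so channel activation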
TRPC4 potent – allosteric potentiators of mouse TRPC4 channel; Q9QUQ5; HEK293 TRPC4beta/mu-opioid, DAMGO EC20, Fluo-4 Ca2+ flux; hits give high values; B-score at 10 µM; 310,000 tested, 0.42% active; AID 2227;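 active means B-score of calcium response area above 5 SD of library B-scores, with initial fluorescence ratio within 5 SD of library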;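 further: B-score of integrated fluorescence ratio over time as area under calcium response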
TRPC6 inhibitor – inhibitors of mouse TRPC6 channel. B-score at 10 µM. HEK293-TRPC6, membrane potential dye, ACh-evoked depolarization; hits give low values. AID 2553. 310,000 tested, 1.1% active;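 active means B-score under library mean minus 3 SD, initial fluorescence not abnormally high, positive integrated signal ratio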;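 further: B-score derived from integrated fluorescence ratio over the kinetic read; more negative B-score means stronger inhibition of depolarization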
TRPC4 sel inh 2 – second selectivity test of TRPC6 inhibitors: effect on mouse TRPC4. 920 tested, 42% active. HEK293 TRPC4/MOR, membrane potential dye fluorescence; channel activated by saturating DAMGO dose. inhibition, % at 10 µM. AID 2776. shares compounds with TRPC6 inhibitor;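 active means compounds whose fluorescence signal differed from control wells by over 3 SD, either direction, in both duplicate plates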
TRPC4 spec – selectivity of TRPC6 inhibitors: effect on mouse TRPC4; shares compounds with TRPC6 inhibitor; HEK293 TRPC4/mu-opioid, membrane potential fluorescence; activity change, negative = inhibition, % at 10 µM; 920 tested, 61% active; AID 2777;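 active means rise or fall in signal beyond 3 SD of buffer-only wells in both replicate plates, either sign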;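 further: integrated kinetic ratio of fluorescence range over baseline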
HEK293 MPD ctr 2-1 – second check of TRPC6 inhibitor effects in parental HEK293 cells | parental HEK293 membrane potential dye fluorescence; maximal acetylcholine challenge after compound addition | shares compounds with TRPC6 inhibitor | 920 tested, 31% active | signal change vs control, % at 10 µM | AID 2779;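 active means membrane potential signal moving either way by over 3 SD of the maximum-effect control, in both duplicate plates, meaning non-specific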
HEK293 MPD ctr-1 – parental HEK293 nonspecific activity of TRPC6 inhibitors. parental HEK293 membrane potential dye fluorescence. shares compounds with TRPC6 inhibitor. membrane potential signal change, % at 10 µM. 920 tested, 60% active;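 active means membrane potential signal shifting up or down by more than 3 SD of buffer-only wells, on both duplicate plates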
HEK293 MPD ctr-2 – counter-screen for TRPC6 modulators: effect in parental HEK293 cells; shares compounds with TRPC6 inhibitor; membrane potential dye fluorescence; membrane potential signal change, % at 10 µM; 2,400 tested, 51% active;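 active means membrane potential signal moves up or down beyond 5 SD from buffer-only wells, on both duplicate plates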
HEK293 MPD ctr 2-2 – parental HEK293 nonspecific activity of TRPC6 modulators, second screen; shares compounds with TRPC6 inhibitor; membrane potential dye fluorescence; after compound, maximal acetylcholine stimulation; inhibition, % at 10 µM; 2,400 tested, 14% active;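 active means membrane potential signal drops by more than 5 SD from the mean control signal, in both duplicate plates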;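 further: plate controls were acetylcholine ECmax control wells for no effect and buffer only wells for full effect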
TRPC4 ctr mod – selectivity of TRPC6 modulators against mouse TRPC4. shares compounds with TRPC6 inhibitor. HEK293 TRPC4/mu-opioid, membrane potential fluorescence. percent change from control (negative = decrease, positive = increase), % at 10 µM. 2,400 tested, 69% active;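 active means membrane potential signal moved up or down beyond 5 SD of buffer control wells, in both duplicate plates, actives on both sides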;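 further: plate controls were assay buffer wells for no effect and DAMGO maximal-effect wells for full effect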
TRPC4/MOR inh 2 – second check of whether TRPC6 modulators also affect mouse TRPC4; shares compounds with TRPC6 inhibitor; HEK293 TRPC4/mu-opioid, membrane potential dye fluorescence; stimulated with maximal-effect DAMGO; inhibition, % at 10 µM; 2,400 tested, 55% active; AID 488928;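 active means drop in membrane potential signal beyond 5 SD of the control wells in both duplicate plates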;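 further: TRPC4 counter screen for TRPC6 hits run under conditions tuned for TRPC6 not TRPC4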
TRPC6 block conf – mouse TRPC6 inhibitor confirmation; shares compounds with TRPC6 inhibitor; HEK293-TRPC6, membrane potential dye, ACh-evoked depolarization; inhibition, % at 10 µM; 3,300 tested, 43% active; AID 488960;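 active means fluorescence ratio falls more than 5 SD below the full-stimulation control mean, in both duplicate runs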;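 further: integrated fluorescence ratio of peak minus minimum over baseline after agonist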
TRPC6 act confirm – mouse TRPC6 activator confirmation. shares compounds with TRPC6 inhibitor. HEK293-TRPC6 membrane potential dye fluorescence, FDSS. activation, % at 10 µM. 2,800 tested, 11% active. AID 488961;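 active means ratio signal rise beyond 5 SD above unstimulated control wells' mean, seen in both duplicate runs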;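 further: plate controls were buffer EC0 wells for no effect and acetylcholine ECmax response for full effect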
An asterisk follows results filed as active; i = inactive; . = no result shown. A selection: hits, their analogues and other compounds. The true share with any hit is near 2.3%.

SMILES	TRPC4 inh	TRPC4 act	TRPC6 activator	TRPC4 potent	TRPC6 inhibitor	HEK293 MPD ctr-2	HEK293 MPD ctr 2-2	TRPC4 ctr mod	TRPC4/MOR inh 2	TRPC6 block conf	TRPC6 act confirm	others
Fc1ccc(Cn2nnc3ccccc32)cc1	i	i	i	i	-7.9*	.	.	.	.	i	i	TRPC4 sel inh 2=i;TRPC4 spec=i;HEK293 MPD ctr 2-1=i;HEK293 MPD ctr-1=-0.6%*
CC1CC(C)CN(C(=O)CCCNC(=O)c2ccc(Cl)cc2)C1 (stereo not given)	i	i	i	i	i	.	.	.	.	.	.
Cc1ccc(Nc2nc(NCCCN3CCOCC3)nc(N)c2[N+](=O)[O-])cc1C	i	i	i	i	i	.	.	.	.	.	.
Cc1ccc(NC(=O)CC2=NC(=O)C(CC(=O)Nc3ccccc3C)S2)cc1 (stereo not given)	i	i	i	i	i	.	.	.	.	.	.
Cc1cccc(-n2ncc3c2CCCC3NC(=O)C2CCOCC2)c1C (stereo not given)	i	i	i	i	i	.	.	.	.	.	.
CN(C)CCCN(C(=O)c1ccc2c(c1)OCCO2)c1nc2cc3c(cc2s1)OCO3	i	i	i	i	-5.7*	i	i	-18%*	80%*	78%*	i
COc1ccc(C(=O)C2CCCN(C(=O)C3=CCCC3)C2)c(C)c1 (stereo not given)	i	i	i	i	i	.	.	.	.	.	.
Cc1nc(CN2CCN(Cc3nc(C(c4ccccc4)c4ccccc4)no3)CC2)cs1	i	i	i	i	-6.4*	101%*	i	10%*	i	48%*	.
Clc1ncc(CN2CCN(Cc3ccccc3)CC2)s1	i	i	i	i	i	.	.	.	.	.	.
CCN1CCN(c2cc(C)c3cc(NC(=O)c4cnccn4)ccc3n2)CC1	i	i	i	i	-5.9*	i	69%*	11%*	29%*	i	i
Cc1nn(-c2ccccc2)c(C)c1C(=O)OCC(=O)N(C)c1c(N)n(Cc2ccccc2)c(=O)[nH]c1=O	i	i	i	i	i	.	.	.	.	.	.
Cc1cc(N)c2cc(NC(=O)/C=C/c3ccccc3Cl)ccc2n1	i	i	i	i	-5.5*	i	i	i	i	i	i
COC(=O)c1cc(C(=O)Nc2nc3ccccc3[nH]2)cc([N+](=O)[O-])c1	i	i	i	i	i	.	.	.	.	.	.
O[C@H]1COC2C1OC[C@@H]2O (stereo not given in full)	i	i	i	i	i	.	.	.	.	.	.
O=C(CSc1nc(O)c(Cc2ccccc2)c(=O)[nH]1)Nc1nnc(SCc2ccccc2)s1	i	i	20*	i	i	308%*	i	58%*	i	i	142%*
CCCCc1ccc(-c2csc(/C(C#N)=C\c3ccc(C)o3)n2)cc1	i	i	i	i	-8.4*	.	.	.	.	i	.	TRPC4 sel inh 2=i;TRPC4 spec=i;HEK293 MPD ctr 2-1=i;HEK293 MPD ctr-1=i
Cc1ccc(O)c(C(=O)c2cc(C#N)c(=O)n(-c3nccs3)c2)c1	i	i	31*	i	i	435%*	i	164%*	58%*	i	86%*
Cc1ccc(-c2csc(NC(=O)CSc3nc(C)cc(=O)[nH]3)n2)cc1	i	i	i	i	-7.7*	.	.	.	.	i	i	TRPC4 sel inh 2=i;TRPC4 spec=i;HEK293 MPD ctr 2-1=260%*;HEK293 MPD ctr-1=i
Cc1ccc(OCCNC(=O)CCc2ccccc2)cc1C	i	i	i	i	i	.	.	.	.	.	.
CC1CCCN(C(=O)c2ccc(-c3ccccc3Cl)o2)C1 (stereo not given)	i	i	i	i	-5.1*	i	i	15%*	i	i	.
CCOc1ccc(OCCOC(=O)CNC(=O)c2ccc(Cl)cc2Cl)cc1	i	i	i	i	i	.	.	.	.	.	.
O=C(c1ccc(Cl)c(S(=O)(=O)N2CCCC2)c1)N1CCN(c2ncccn2)CC1	i	i	i	i	i	.	.	.	.	.	.
CN(Cc1ccc(F)cc1)S(=O)(=O)c1nnc(NC(=O)c2ccccc2Br)s1	-6*	i	17*	i	i	i	i	17%*	62%*	i	i
O=C(CC(C(=O)O)c1ccc(Cl)cc1Cl)c1ccc(Cl)cc1 (stereo not given)	i	i	i	i	i	.	.	.	.	.	.
CC[n+]1c(/C=C/Nc2ccccc2)sc2ccccc21	i	i	i	i	-8.5*	.	.	.	.	i	i	TRPC4 sel inh 2=76%*;TRPC4 spec=-20%*;HEK293 MPD ctr 2-1=i;HEK293 MPD ctr-1=-361%*
C[C@@H]1CN(C(=O)c2nc3ccc(Cl)cn3c2CNCC[C@@H]2C[C@@H]3C=C[C@H]2C3)C[C@H](C)O1	i	i	i	i	i	.	.	.	.	.	.
CCOC(=O)C1=NN(C(=O)c2ccc(OC)cc2)C(O)(c2ccc(Cl)cc2)C1 (stereo not given)	i	70*	17*	i	i	344%*	i	76%*	i	.	209%*
CN(C)S(=O)(=O)c1ccc(N2CCCC2)c(C(=O)NC(c2ccccc2)c2ccccc2)c1	i	i	i	i	i	.	.	.	.	.	.
